18 compounds from ChEMBL document CHEMBL1123005, “1-Azacycloalkyl-1,4-benzodiazepin-2-ones with antianxiety-antidepressant actions” (J Med Chem, 1985) can be followed below.

Molecules are shown by their SMILES. The source made the active and inactive calls. The rule behind the calls is not given here.

In series [1] the target is GABA-A receptor; anion channel (Rattus norvegicus) (UniProt O09028+P15431+P18506+P18508+P19969+P20236+P23574+P23576+P28471+P28473+P30191+P62813+P63079+P63138+Q91ZM7+Q9ES14). The series can be described thus: Binding constant was determined by displacing potential to [3H]-diazepam binding in cerebral cortex homogenates of rat. The series is classed as tissue-based. Summed up: (§1)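 Wistar rat cerebral cortex homogenate incubated with compound and 2 nM [3H]diazepam at 0 °C for 60 min. Bound label trapped on glass filters and counted by scintillation. Ki = IC50/(1 + L/Kd).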

For series [2], the system named is Mus musculus. The series is described as follows: Effective dose against pentylenetetrazole intoxicity in mice administered orally. The series is classed as functional.
The subject of series [3] is Mus musculus. The series can be described thus: Effective dose against tetrabenazine induced ptosis in mice administered orally. The series is classed as functional. Summed up:
(§2)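 Male DS mice, 20-27 g, groups of five. Compound given po or sc in saline or gum arabic at 0.1 mL/10 g. Tetrabenazine 50 mg/kg sc given 1, 4 or 24 h later. Ptosis scored 1-4 at 1 h after TBZ, with ridit transformation. Dose for 50% prevention by regression.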

The subject of series [4] is Rattus norvegicus. The series can be described thus: Effective dose against anticonflict effect in rats when administered through oral route. The class given is functional. The procedure, abridged: (§3)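 Wistar rats in groups of 5-8, Geller-Seifter conflict procedure. Rats trained to lever-press for food on a variable-interval 60-s schedule. Oral dosing. A dose counted positive when shocks exceeded 12 or shock ratio exceeded 4 over four consecutive tone periods. ED50 with 95% limits by probit.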

The subject of series [5] is Mus musculus. The series is described as follows: Effective dose against pentylenetetrazole intoxicity in mice administered through subcutaneous route;NE = no effect at 10 mg/kg. The class given is functional, organism-based. More on the design: dose 10 mg/kg.
Series [6] concerns Mus musculus. The series can be described thus: Effective dose against tetrabenazine induced ptosis in mice administered subcutaneously. The class given is functional. As to conditions: sc. The procedure, abridged: as §2
The subject of series [7] is Mus musculus. The series can be described thus: Percent inhibition against tetrabenazine induced ptosis in mice administered orally at 50 mg/kg. The series is classed as functional. As to conditions: route oral. The procedure, abridged:
as §2

Series [8] has as its system Mus musculus. The series is described as follows: Effective dose against pentylenetetrazole intoxicity in mice administered through subcutaneous route; NE = no effect at 10 mg/kg. The class given is functional, organism-based. The arrangement: dose 10 mg/kg.
Series [9] deals with Mus musculus. The series is described as follows: Percent inhibition against tetrabenazine induced ptosis in mice administered subcutaneously at 50 mg/kg. The class given is functional. As to conditions: sc, route subcutaneous. The procedure, abridged: as §2
For series [10], the system named is Mus musculus. The series is described as follows: Effective dose against pentylenetetrazole intoxicity in mice administered orally; NE = no effect at 50 mg/kg. The series is classed as functional, organism-based. The arrangement: dose 50 mg/kg.
The subject of series [11] is Mus musculus. The series is described as follows: Percent Inhibition against pentylenetetrazole intoxicity in mice administered orally at 50 mg/kg. The class given is functional. As to conditions: route oral.
Series [12] concerns Mus musculus. The series can be described thus: Effective dose against pentylenetetrazole intoxicity in mice administered through subcutaneous route. As to conditions: sc. The series is classed as functional.
For series [13], the system named is Rattus norvegicus. The series can be described thus: Effective dose was evaluated by their anticonflict effect in rats when administered through oral route. The class given is functional. Summed up: as §3
The species named for series [14] is Rattus norvegicus. The series is described as follows: Inhibitory activity against uptake of [3H]norepinephrine into rat brain synaptosomes. The class given is functional. Summed up: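 P2 synaptosomes from male Wistar rat cerebral cortex incubated with [3H]norepinephrine at 37 °C for 20 min, with compound at 5-6 concentrations. Stopped by Krebs-Henseleit dilution and glass-fibre filtration, then scintillation counting. IC50 taken as the concentration giving 50% uptake inhibition.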

The nature of series [15]: Acute toxicity was measured in mice after peroral administration. The series is classed as organism-based. As to conditions: mouse, in vivo, po. Summed up:
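Male DS mice, 20-26 g, given compound orally; mortality checked the day after treatment in groups of 10. LD50 by probit method, or by up-and-down method of Brownlee et al. (n = 5) where estimated.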

In series [16] the test system is Mus musculus. The series can be described thus: Effective dose against pentylenetetrazole intoxicity in mice administered through subcutaneous route; NE= no effect at 10 mg/kg. The series is classed as functional, organism-based. The arrangement: dose 10 mg/kg.
For series [17], the system named is Mus musculus. The series can be described thus: Effective dose against pentylenetetrazole intoxicity in mice administered orally; NE= no effect at 50 mg/kg. The class given is functional, organism-based. More on the design: dose 50 mg/kg.
Series [18] has as its system Mus musculus. The series is described as follows: Effective dose against pentylenetetrazole intoxicity in mice administered through subcutaneous route;NE = no effect at 20 mg/kg. The class given is functional, organism-based. More on the design: dose 20 mg/kg.
The test system of series [19] is Mus musculus. The series can be described thus: Effective dose against tetrabenazine induced ptosis in mice administered subcutaneously; NE= no effect at 50 mg/kg. More on the design: dose 50 mg/kg. The class given is functional, organism-based. Summed up:
as §2

The species entered for series [20] is Rattus norvegicus. The series can be described thus: Displacement of [3H]diazepam binding in rat cerebral cortex homogenates (Experiment 1). The class given is tissue-based. The procedure, abridged:
as §1

Series [21] is filed under the species Rattus norvegicus. The series can be described thus: Displacement of [3H]diazepam binding to rat cerebral cortex homogenates (Experiment 2). The series is classed as tissue-based. Summed up: as §1
Setting [22] is: Mus musculus, po, read-out: ED50.

Compound `CN1CCC(N2C(=O)CN=C(c3ccccc3)c3cc(Br)ccc32)CC1` showed a K2 in series [1] of 0.415 µM. In addition, the ED50 in the series on Mus musculus [2] (setting [22]) worked out at 21.4 mg/kg; in the series with Mus musculus [3] (setting [22]), 2.88 mg/kg; in the series on Rattus norvegicus [4] it was 17.4 mg/kg.

Take `CN1CCC(N2C(=O)CN=C(c3ccccc3Cl)c3cc(F)ccc32)CC1`: the K2 in series [1] is 0.014 µM. Besides, the ED50 in the series on Mus musculus [2] (setting [22]) came out at 5.2 mg/kg; with Mus musculus [3] (setting [22]) it was 59.3 mg/kg.

In turn, `CN1CCC(N2C(=O)CN=C(c3cccc(Cl)c3)c3cc(Cl)ccc32)CC1` returned a K2 in series [1] of 23 µM. Moreover, the ED50 result in the series on Mus musculus [5] is “inactive”. Also, the ED50 in the series on Mus musculus [6] was found to be 19.3 mg/kg.

Regarding `O=C1CN=C(c2ccccc2Cl)c2cc(Cl)ccc2N1C1CCNC1` (centres undefined), the K2 in [1] worked out at 0.027 µM. The ED50 with Mus musculus [2] (setting [22]) turned out to be 9.63 mg/kg; in the series on Mus musculus [6], 12.6 mg/kg. In addition, at 50 mg/kg the inhibition in vivo with Mus musculus [7] was 34%.

For the compound `CN1CCC(N2C(=O)CN=C(c3ccc(F)cc3)c3ccccc32)CC1`, in series [1], the K2 amounted to 68 µM. Also, the ED50 entry in the series on Mus musculus [8] is “inactive”. This compound returned an inhibition in vivo at 50 mg/kg with Mus musculus [9] of 53%.

In series [1], `O=C1CN=C(c2ccccc2F)c2ccccc2N1C1CCNCC1` came in with a K2 of 0.15 µM. For the same compound, the ED50 entry in the series on Mus musculus [8] and in the series with Mus musculus [10] was “inactive” throughout. The compound also showed an ED50 with Mus musculus [6] of 0.07 mg/kg.

Take `CN1CCC(N2C(=O)CN=C(c3ccccc3F)c3ccccc32)CC1`: the K2 in series [1] is 0.2 µM. This compound returned an inhibition in vivo at 50 mg/kg in the series on Mus musculus [11] of 37.5%. The compound also showed an ED50 in the series with Mus musculus [6] of 0.21 mg/kg.

Consider `CCOC(=O)N1CCC(N2C(=O)CN=C(c3ccccc3F)c3cc(Cl)ccc32)CC1`, for which the K2 in series [1] turned out to be 0.038 µM. The ED50 in the series on Mus musculus [12] worked out at 11.1 mg/kg; in the series on Mus musculus [2] (setting [22]), 9.09 mg/kg. At 50 mg/kg the inhibition in vivo in the series on Mus musculus [9] was 67%.

As to `CCOC(=O)N1CCC(N2C(=O)CN=C(c3ccccc3Cl)c3cc(Cl)ccc32)CC1`, the K2 in [1] came to 0.02 µM. Moreover, the ED50 in the series on Mus musculus [2] (setting [22]) amounted to 1.95 mg/kg. Also, in the series on Mus musculus [9], 50 mg/kg produced 16% inhibition in vivo.

Regarding `CN1CCC(N2C(=O)CN=C(c3ccccc3F)c3cc(Cl)ccc32)CC1`, the ED50 in the series with Mus musculus [12] was determined as 0.71 mg/kg; with Mus musculus [2], 5.28 mg/kg; in the series with Mus musculus [2] (setting [22]), 2.7 mg/kg; with Mus musculus [3] it was 1.12 mg/kg; in the series with Mus musculus [3] (setting [22]), 2.13 mg/kg; with Rattus norvegicus [13], 3.67 mg/kg. In the series on Mus musculus [6], this compound came in with an ED50 of 1.3 mg/kg.

For `CN(C)CCCN1c2ccccc2CCc2ccccc21` [IMIPRAMINE], the ED50 in the series on Mus musculus [3] (setting [22]) stood at 2.14 mg/kg; in the series on Mus musculus [6], 0.8 mg/kg. In addition, in the series listed under Rattus norvegicus [14], the IC50 came out at 85 nM.

Turning to `CNC1=Nc2ccc(Cl)cc2C(c2ccccc2)=[N+]([O-])C1` [CHLORDIAZEPOXIDE], the ED50 with Mus musculus [3] (setting [22]) is 2.7 mg/kg. Besides, in series [15], the 50% lethal dose (LD50) is 877 mg/kg.

As for `CN1CCC(N2C(=O)CN=C(c3ccccc3F)c3ccc(F)cc32)CC1`, the K2 in series [1] was determined as 0.44 µM. Further, the ED50 result with Mus musculus [16] and with Mus musculus [17] was “inactive” throughout. In the series on Mus musculus [6], this compound showed an ED50 of 0.94 mg/kg.

`O=C1CN=C(c2ccccc2Cl)c2cc(Cl)ccc2N1C1CCCNC1` (centres undefined) gave a K2 in series [1] of 0.013 µM. Further, in the series with Mus musculus [2] (setting [22]), the ED50 was found to be 16.2 mg/kg. The inhibition in vivo at 50 mg/kg with Mus musculus [7] was 57%.

`CN1CCC(N2C(=O)CN=C(c3ccccc3F)c3ccc(C(F)(F)F)cc32)CC1` registered a K2 in series [1] of 17 µM. Further, the ED50 result in the series on Mus musculus [18] and with Mus musculus [19] was “inactive” each time.

`O=C1CN=C(c2ccccc2)c2cc(Br)ccc2N1C1CCNCC1` gave a K2 in [1] of 0.57 µM. In addition, the ED50 in the series with Mus musculus [2] (setting [22]) is 38.8 mg/kg; in the series with Mus musculus [3] (setting [22]), 0.76 mg/kg. Besides, the IC50 in the series listed under Rattus norvegicus [14] is 402 nM.

Consider `CN1CCC(N2C(=O)CN=C(c3ccccc3F)c3cc(Cl)ccc32)C1` (centres undefined), for which, in series [1], the K2 was found to be 0.2 µM. In addition, the ED50 was determined as 1.1 mg/kg in the series on Mus musculus [2] (setting [22]) and 3.69 mg/kg with Mus musculus [3] (setting [22]).

Take `CN1CCC(N2C(=O)CN=C(c3ccccc3F)c3cc([N+](=O)[O-])ccc32)CC1`: the K2 in the series listed under Rattus norvegicus [20] amounted to 8.3 µM; in the series filed under Rattus norvegicus [21], 24 µM. Also, the ED50 entry in the series with Mus musculus [16] was “inactive”. This compound also came in with an ED50 in the series with Mus musculus [6] of 17.7 mg/kg.
